{"source": "the RNAGym collection of RNA variant scans (doi:10.1126/science.aae0568)", "parents": {"B1": {"name": "tRNA (parent)", "chain": "GUUCCGUUGGCGUAAUGGUAACGCGUCUCCCUCCUAAGGAGAAGACUGCGGGUUCGAGUCCCGUACGGAACG"}}, "note": "Variants at the floor of the assay were thinned out."}
{"variants_of": "B1", "test": "yeast fitness relative to wild type (ratio to wild type); higher = fitter; tRNA-Arg(CCU), competitive growth, 37 C, YPD", "method_in_brief": "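For this measurement, the tRNA-Arg(CCU) gene was varied by chemical synthesis at a 3% per-site mutation rate across 69 sites, and each variant was placed at the native genomic locus in Saccharomyces cerevisiae. The pooled strains went through a 24-hour competition in YPD at 37°C in six parallel replicates, with amplicons from start and end populations read by 100-nucleotide paired-end sequencing. Darwinian fitness relative to wild type followed from the change in each genotype's frequency. Genotypes needed ≥ 100 starting reads, and estimates < 0.5 were set to 0.5.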"}
{"variant": "GUUCCGUUGGCGUAAUGAUGACGCGUCUCCCUCCUAAGGAGAAGACUGCGGGUUCGAGUCCCGUACGGUACG", "note": "[G18A A20G A69U]", "yeast fitness": 0.542}
{"variant": "GUUCCGUUGGCGUAAUCGUAACGCGUCUCCCCCCUAAGGAGUAGACUGCGGGUUCGAGUCCCGUACGGAACG", "note": "[G17C U32C A42U]", "yeast fitness": 0.559}
{"variant": "GUUCCGUUGGCGUAAUCGUAACGCGUCUCCCUCCUAAGGAGAAGACUGCGAGUUCGAGUCCCCUACGGUACG", "note": "[G17C G51A G63C A69U]", "yeast fitness": "≤ 0.5"}
{"variant": "GUUCCGUUGGCGUAAUCGUAACGCGUCUCCCACCUAAGGAGAAGAAUGCGGGUUCGAGUCCCGUACGGAACG", "note": "[G17C U32A C46A]", "yeast fitness": 0.582}
{"variant": "GUUCCGUUGGCGUAAUCGUAACGCGUCUCCCUCCUAAGGAGAAGACUGCGGGAUCACGUCCCGUCCGGAACG", "note": "[G17C U53A G56A A57C A65C]", "yeast fitness": "≤ 0.5"}
{"variant": "GUUCCGUUGGCGUAAUCGUAACGCGUCUCCCUCCUAAGGAGAAGACUGCGGGUCCGAGUCCCGUACGGAACG", "note": "[G17C U54C]", "yeast fitness": 0.536}
{"variant": "GUUCCGUUGGCGUAAUUGUAACGUGUCUCCCUCCUAAGGAGAAGACUGCGGGUUCGAGUCCCGUACGGAACG", "note": "[G17U C24U]", "yeast fitness": 0.84}
{"variant": "GUUCCGUUGGCGUAAUCGUAACGCGUCUCCCUCCUAAGGAGAAGACUGCGGGUUCGAGUCCCGUACCGAACG", "note": "[G17C G67C]", "yeast fitness": 0.723}
{"variant": "GUUCCGUUGGCGUAAUUGUAACGCGUCUGCCUCCUAAGGAGAAGACUGCGGGUUCGAGUCCCGUACGGAACG", "note": "[G17U C29G]", "yeast fitness": 0.544}
{"variant": "GUUCCGUUGGCGUAAUCGCGACGCGUCUCCCUCCUAAGGAGAAGACUGCGGGUUCGAGUCCCGUACGUAACG", "note": "[G17C U19C A20G G68U]", "yeast fitness": "≤ 0.5"}
{"variant": "GUUCCGUUGGCGUAAUCGCAACGCGUCUCCCUCCUAAGGGGAAGACGGCGGGUUCGAGUCCCGUACGGAACG", "note": "[G17C U19C A40G U47G]", "yeast fitness": "≤ 0.5"}
{"variant": "GUUCCGUUGGCGUAAUUGGAACGCGUCUCCCUCCUAGGGAGAAGACUGCGGGUUCGAGUCCCGUAUGGUACG", "note": "[G17U U19G A37G C66U A69U]", "yeast fitness": 0.561}
{"variant": "GUUCCGUUGGCGUAAUCGUAACGCGUCUCCCUCCUAAGGAGAAGACUGCGGGUUCGACUCCCGUACGGAACG", "note": "[G17C G58C]", "yeast fitness": 0.528}
{"variant": "GUUCCGUUGGCGUAAUGAUCACGCGUCUCCCUCUUUAGCAGAAGACUGCGGGUUCGAGUCCCGUACGGAACG", "note": "[G18A A20C C34U A36U G39C]", "yeast fitness": 0.539}
{"variant": "GUUCCGUUGGCGUAAUCGUAACGCGUCUCCCUCCUAAGGAGAAGACUGCGGCUUCGAGUCCCGAACGGAACG", "note": "[G17C G52C U64A]", "yeast fitness": "≤ 0.5"}
{"variant": "GUUCCGUUGGCGUAAUCGUAACGCGUCUCCCUCCUAAGGAGAAGACUGCGGGGUCGAGUCCCGUACGGAUCG", "note": "[G17C U53G A70U]", "yeast fitness": 0.564}
{"variant": "GUUCCGUUGGCGUAAUCGUAACGCGUCUCCCUCCUAAGGAGAAGACGGCGGGUUCGAGUCCCGUAUAGUACG", "note": "[G17C U47G C66U G67A A69U]", "yeast fitness": "≤ 0.5"}
{"variant": "GUUCCGUUGGCGUAAUCGUAACGCGUCUCCCUCCUAAGGAGAAGACUGCGCGUUCGAGUCCCGUAUGGAACG", "note": "[G17C G51C C66U]", "yeast fitness": "≤ 0.5"}
{"variant": "GUUCCGUUGGCGUAAUCGAAACGGGACUCCCUCUUAAGGAGAAGACUGCGGGUUCGAGUCCCGUACGGAACG", "note": "[G17C U19A C24G U26A C34U]", "yeast fitness": "≤ 0.5"}
{"variant": "GUUCCGUUGGCGUAAUCGUAACGCGUCACAAUCCUAAGGAGAAGACUGCGGGUUCGAGUCCCGUACGGAACG", "note": "[G17C U28A C30A C31A]", "yeast fitness": 0.623}
{"variant": "GUUCCGUUGGCGUAAUCGUAACGCGUCUCCCUCCUAAGGAGAAGACUGCGGGUUCGAGUCCCCUACGGAACG", "note": "[G17C G63C]", "yeast fitness": "≤ 0.5"}
{"variant": "GUUCCGUUGGCGUAAUCGUAACGCGUCUCCCUCCUAAGGAGAAGACUGCGGGUUCGAGUCCCCUAUGGAACG", "note": "[G17C G63C C66U]", "yeast fitness": "≤ 0.5"}
{"variant": "GUUCCGUUGGCGUAAUCGUAACGCGUCUCCCACCUAAGGAGAAGAAUGCGGGUUCGAGUCCCGUACGGUACG", "note": "[G17C U32A C46A A69U]", "yeast fitness": "≤ 0.5"}
{"variant": "GUUCCGUUGGCGUAAUCGUAACGCGCCUCCCUCCUAAGGAGAAGAUUGCGGGUUCGAGUCCCGUUCGGAACG", "note": "[G17C U26C C46U A65U]", "yeast fitness": 0.558}
{"variant": "GUUCCGUUGGCGUAAUCGUAACGCGUCUCCCUCCUAAGGAGAAGACUGCGGGUUCCGGUCCCGUACGUAACG", "note": "[G17C G56C A57G G68U]", "yeast fitness": 0.571}
{"variant": "GUUCCGUUGGCGUAAUCGUAACGCGUCCCCCUCCUAAGGAGAAGACUGCGGGUUAGAGUACCGUACGGAACG", "note": "[G17C U28C C55A C60A]", "yeast fitness": "≤ 0.5"}
{"variant": "GUUCCGUUGGCGUAAUCGUAACGCGUCUCCCUCCCAAGGAGAAGACUGCGAGUUCGAGUCCCGUAGGGAACG", "note": "[G17C U35C G51A C66G]", "yeast fitness": "≤ 0.5"}
{"variant": "GUUCCGUUGGCGUAAUCGUAACGCGGCUCCCUCCUAAGCUGAAGACUGCGGGUUCGAGUCCCGUACGGAACG", "note": "[G17C U26G G39C A40U]", "yeast fitness": "≤ 0.5"}
{"variant": "GUUCCGUUGGCGUAAUUGUAACGCGUCUCCCUCCCAUGGAGAAGACUGCGGGUUCGCGUCCCGUACGGAACG", "note": "[G17U U35C A37U A57C]", "yeast fitness": "≤ 0.5"}
{"variant": "GUUCCGUUGGCGUAAUCGUAACGCGUCUCCCUCCAAAGGAGAAGACUGCGGGUUCGAGUCCCGUACGGAACG", "note": "[G17C U35A]", "yeast fitness": "≤ 0.5"}
{"variant": "GUUCCGUUGGCGUAAUCGCAACGAGUCUCCCCCCUAAGGAGAAGACUGCGGGUUCGAGUCCCGUACGGAACG", "note": "[G17C U19C C24A U32C]", "yeast fitness": "≤ 0.5"}
{"variant": "GUUCCGUUGGCGUAAUUGUAACGCGUCUCCCUCCUAAGGUGUAGACUGGGAGUUCGAGUCCCGUAAGCAACG", "note": "[G17U A40U A42U C49G G51A C66A G68C]", "yeast fitness": 0.536}
{"variant": "GUUCCGUUGGCGUAAUCGAAACGCGUCUCCCUCCUCUGGAGAAGACUGCGGGUUCGAGUGCCGUACCGAACG", "note": "[G17C U19A A36C A37U C60G G67C]", "yeast fitness": "≤ 0.5"}
{"variant": "GUUCCGUUGGCGUAAUCGAAACGCGUCUCCCUCCUAAGGAGAAGACUGGGGGUUCGAGUCCCGUACGGAACG", "note": "[G17C U19A C49G]", "yeast fitness": 0.517}
{"variant": "GUUCCGUUGGCGUAAUCGUAACGCGUCUCCCUCCUAAGGAGAAGACCGCGGGUUCGAGUCCCGUACGGAACG", "note": "[G17C U47C]", "yeast fitness": 0.711}
{"variant": "GUUCCGUUGGCGUAAUCGUAACGCGUCUCCCUCCUAAGGAGAAGACUGCGGGUUCAAGUCCCGUACGGAACG", "note": "[G17C G56A]", "yeast fitness": 0.709}
{"variant": "GUUCCGUUGGCGUAAUCGUAACGCGUCUCCCUCCUAAGGAGAAGACUGCGGGUUCCAGUCCCGUACGGAACG", "note": "[G17C G56C]", "yeast fitness": 0.633}
{"variant": "GUUCCGUUGGCGUAAUCGUAACGCGUCACCCUCGUAAAGAGAAGACUGCGGGUUCGAGACCCGUACGGAACG", "note": "[G17C U28A C34G G38A U59A]", "yeast fitness": "≤ 0.5"}
